By CC50 is commonly meant the concentration at which the toxic effect on the cells reaches its halfway point. Low readings indicate greater toxicity to the cells, high ones lower toxicity to the cells. For orientation: IC50 means the concentration at which inhibition is half-maximal.

We go through ten compounds from ChEMBL document CHEMBL1152870, “Design and synthesis of novel dihydroquinoline-3-carboxylic acids as HIV-1 integrase inhibitors” (Bioorg Med Chem, 2009).

For assay [1], the system named is HCT-116. Briefly: Cytotoxicity against human HCT116 cells expressing p53 after 72 hrs by MTT assay. It counts as functional. Conditions: HCT-116, 72 h. Summed up: (§1)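 HCT116 p53+/+ or p53−/− cells grown as monolayers in RPMI 1640 with 10% FBS and 2 mmol/L L-glutamine at 37 °C, 5% CO2, and used in exponential growth. Cells were seeded, allowed to attach, then exposed continuously to drug for 72 h. DMSO stocks were diluted in medium. MTT (0.5 mg/mL final) was added for 4 h at 37 °C and read at 570 nm. Triplicates; IC50 from log concentration versus % cells killed.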

For assay [2], the target named is T1, Human immunodeficiency virus type 1 integrase (Human immunodeficiency virus 1, UniProt Q7ZJM1). Briefly: Inhibition of HIV1 integrase 3' processing activity by PAGE.
T1 sequence (Q7ZJM1 whole entry): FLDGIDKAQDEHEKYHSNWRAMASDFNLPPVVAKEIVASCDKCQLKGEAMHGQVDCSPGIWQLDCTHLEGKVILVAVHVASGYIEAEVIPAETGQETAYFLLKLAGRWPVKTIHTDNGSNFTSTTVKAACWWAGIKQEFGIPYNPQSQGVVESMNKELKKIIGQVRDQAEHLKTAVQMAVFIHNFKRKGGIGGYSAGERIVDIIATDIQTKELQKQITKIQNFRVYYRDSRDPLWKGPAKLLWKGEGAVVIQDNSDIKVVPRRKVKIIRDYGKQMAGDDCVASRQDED
Assay [3] deals with T1, Human immunodeficiency virus type 1 integrase. Briefly: Inhibition of HIV1 integrase strand transfer activity by PAGE.
Assay [4] relates to HCT-116. Put plainly: Cytotoxicity against p53 deficient human HCT116 cells after 72 hrs by MTT assay. It counts as functional. The following applies: HCT-116, 72 h. In a few lines: as §1

Turning to `CCOC(=O)c1c(O)c2cc(OC)ccc2n(C)c1=O`, the CC50 in assay [1] and in assay [4] was more than 10 µM throughout. Also, the IC50 in assay [2] and in assay [3] was more than 1000 µM each time.
As for `Cn1c(=O)c(C(=O)O)c(O)c2cc(Cc3ccccc3)ccc21`, the CC50 in assay [1] and in assay [4] was more than 10 µM in each case. Further, the figures for the IC50 in assay [2] and in assay [3] were 45 µM and 6 µM, respectively.
Regarding `CCCCCn1c(=O)c(C(=O)Nc2cc([N+](=O)[O-])ccc2O)c(O)c2ccccc21`, the CC50 in assay [1] and in assay [4] was more than 10 µM in each case. Moreover, the IC50 in assay [2] and in assay [3] was 9 µM throughout.
On to `COc1ccc2c(c1)c(O)c(C(=O)O)c(=O)n2C`, for which the CC50 in assay [1] and in assay [4] was more than 10 µM in each case. For the same compound, the IC50 amounted to 580 µM in assay [2] and 320 µM in assay [3].
Turning to `Cn1c(=O)c(C(=O)O)c(O)c2cc(Cc3ccc(F)cc3)ccc21`, the CC50 in assay [1] and in assay [4] was more than 10 µM each time. The half-inhibitory concentration (IC50) in assay [2] is 23 µM; in assay [3] it was 0.9 µM.
For the compound `Cn1c(=O)c(C(=O)O)c(O)c2cc(Oc3ccccc3)ccc21`, the CC50 in assay [1] and in assay [4] was more than 10 µM throughout. Moreover, the 50% inhibitory concentration (IC50) in assay [2] amounted to 34 µM; in assay [3], 14 µM.
`CCOC(=O)c1c(O)c2cc(Cc3ccc(F)cc3)ccc2n(C)c1=O`: the half-maximal cytotoxic concentration (CC50) in assay [1] and in assay [4] was more than 10 µM throughout. Further, the IC50 was determined as 800 µM in assay [2] and 220 µM in assay [3].
With `O=C(O)C(=O)CC(=O)c1cccn1Cc1ccc(F)cc1`, the CC50 in assay [1] and in assay [4] was more than 10 µM each time.
On to `CCCCCn1c(=O)c(C(=O)O)c(O)c2cc(Cc3ccc(F)cc3)ccc21`, for which the cytotoxic concentration (CC50) in assay [1] and in assay [4] was more than 10 µM throughout. Moreover, the IC50 in assay [2] came out at 92 µM; in assay [3], 5 µM.
`CCOC(=O)c1c(O)c2cc(Cc3ccccc3)ccc2n(C)c1=O`: the CC50 in assay [1] and in assay [4] was more than 10 µM each time. The figures for the 50% inhibitory concentration (IC50) in assay [2] and in assay [3] were 275 µM and 110 µM, respectively.
